The text below walks through data of ChEMBL document CHEMBL5131379 (J Med Chem, 2021).

A word on the IC50: it is the concentration at which inhibition is half-maximal.

The source made the active and inactive calls. The calls are words filed in the database; no cut-off is given here. Some results are limits rather than exact numbers.

One data set is described as follows: in vitro. As to conditions: human, MRC9 cells.
For data set [1], the system named is MV4-11. As to the kind of experiment: Induction of apoptosis in human MV4-11 cells at 0.5 uM assessed as increase in cleaved caspase-3 level measured after 6 hrs by Western blot analysis. It is filed as functional, cell-based. The essentials:
(§1)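 Protein was measured by BCA and run on a 4–20% SDS gel, then transferred to nitrocellulose and blocked in 5% milk. Primary antibodies were incubated overnight at 4 °C, with HSC70 as loading control. HRP secondaries were used with ECL detection.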
(In general: A western blot detects proteins with antibodies after separation by electrophoresis.)

Data set [2] concerns MV4-11. As to the kind of experiment: Induction of apoptosis in human MV4-11 cells assessed as viable cells at 2 uM measured after 18 hrs by Annexin V-FITC/propidium iodide staining based FACS flow cytometry (reference value: 83.23%). It is filed as functional. Particulars: read-out: Activity. (In general: Flow cytometry measures light scatter and fluorescence of single cells or particles in a stream.)

The test system of data set [3] is MV4-11. The data set is described as follows: Induction of apoptosis in human MV4-11 cells assessed as late apoptotic cells at 1 uM measured after 18 hrs by Annexin V-FITC/propidium iodide staining based FACS flow cytometry (reference value: 7.49%). It counts as functional.
Data set [4] has as its system MV4-11. As to the kind of experiment: Induction of apoptosis in human MV4-11 cells assessed as viable cells at 0.5 uM measured after 18 hrs by Annexin V-FITC/propidium iodide staining based FACS flow cytometry (reference value: 83.23%). It is filed as functional. Particulars: read-out: Activity.
The test system of data set [5] is MV4-11. As to the kind of experiment: Induction of apoptosis in human MV4-11 cells at 0.5 uM assessed as increase in cleaved PARP-1 level measured after 6 hrs by Western blot analysis. It is filed as functional, cell-based. A digest of the protocol:
as §1

Data set [6] addresses T1, Protein deacetylase HDAC6 (Homo sapiens) (UniProt Q9UBN7).
T1 sequence (whole entry): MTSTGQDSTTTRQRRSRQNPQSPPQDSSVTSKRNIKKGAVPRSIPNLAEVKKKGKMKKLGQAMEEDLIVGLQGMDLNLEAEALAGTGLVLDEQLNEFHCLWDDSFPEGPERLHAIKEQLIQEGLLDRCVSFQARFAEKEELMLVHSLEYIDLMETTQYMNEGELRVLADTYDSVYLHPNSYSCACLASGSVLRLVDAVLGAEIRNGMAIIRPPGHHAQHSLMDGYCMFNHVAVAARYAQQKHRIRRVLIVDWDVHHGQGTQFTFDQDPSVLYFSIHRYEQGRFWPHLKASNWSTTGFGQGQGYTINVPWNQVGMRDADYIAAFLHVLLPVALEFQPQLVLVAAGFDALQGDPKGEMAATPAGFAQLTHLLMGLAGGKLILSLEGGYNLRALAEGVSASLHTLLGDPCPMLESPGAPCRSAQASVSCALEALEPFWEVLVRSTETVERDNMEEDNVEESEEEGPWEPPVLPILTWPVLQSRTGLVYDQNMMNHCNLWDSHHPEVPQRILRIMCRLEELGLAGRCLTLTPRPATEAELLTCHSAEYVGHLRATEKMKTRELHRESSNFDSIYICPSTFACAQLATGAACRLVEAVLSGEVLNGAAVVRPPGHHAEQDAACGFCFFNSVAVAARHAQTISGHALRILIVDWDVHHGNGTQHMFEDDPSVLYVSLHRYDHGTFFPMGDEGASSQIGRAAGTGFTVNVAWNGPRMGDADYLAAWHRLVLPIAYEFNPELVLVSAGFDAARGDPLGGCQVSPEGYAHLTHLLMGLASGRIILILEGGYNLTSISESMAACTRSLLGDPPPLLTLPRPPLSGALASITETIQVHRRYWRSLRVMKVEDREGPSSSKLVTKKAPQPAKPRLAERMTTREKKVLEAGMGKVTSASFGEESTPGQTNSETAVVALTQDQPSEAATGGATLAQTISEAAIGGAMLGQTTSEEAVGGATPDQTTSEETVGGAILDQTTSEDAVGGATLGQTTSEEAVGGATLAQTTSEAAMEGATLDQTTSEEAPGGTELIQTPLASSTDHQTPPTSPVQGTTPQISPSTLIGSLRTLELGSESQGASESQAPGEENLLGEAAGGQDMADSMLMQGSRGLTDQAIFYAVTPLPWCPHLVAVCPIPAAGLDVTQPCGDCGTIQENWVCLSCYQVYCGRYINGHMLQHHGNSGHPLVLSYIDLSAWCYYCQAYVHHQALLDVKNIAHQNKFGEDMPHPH
The data set is described as follows: Inhibition of HDAC6 in human HeLa cells assessed as increase in acetylated alpha tubulin level incubated for 6 hrs by immunofluorescent assay. It counts as cell-based. The essentials: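 HeLa cells (DMEM, 10% FBS, 37 °C, 5% CO2) seeded subconfluent; inhibitor added after 24 h, increasing doses for 6 h. Fixed in 4% formaldehyde, permeabilised with 1% Triton X-100, blocked in 5% BSA. Stained for acetylated α-tubulin and acetylated histone H3 (Lys18), DAPI counterstain. Intensity from imaging, n = 3, two-way ANOVA with Tukey test.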

In data set [7] the test system is MV4-11. The data set is described as follows: Induction of apoptosis in human MV4-11 cells assessed as early apoptotic cells at 1 uM measured after 18 hrs by Annexin V-FITC/propidium iodide staining based FACS flow cytometry (reference value: 2.23%). It is filed as functional.
Data set [8] relates to MV4-11. The data set is described as follows: Induction of apoptosis in human MV4-11 cells assessed as early apoptotic cells at 4 uM measured after 18 hrs by Annexin V-FITC/propidium iodide staining based FACS flow cytometry (reference value: 2.23%). It is filed as functional.
Data set [9] relates to MV4-11. The data set is described as follows: Induction of apoptosis in human MV4-11 cells assessed as early apoptotic cells at 0.25 uM measured after 18 hrs by Annexin V-FITC/propidium iodide staining based FACS flow cytometry (reference value: 2.23%). It counts as functional.
Data set [10] has as its system MV4-11. As to the kind of experiment: Induction of apoptosis in human MV4-11 cells assessed as viable cells at 0.25 uM measured after 18 hrs by Annexin V-FITC/propidium iodide staining based FACS flow cytometry (reference value: 83.23%). As to conditions: read-out: Activity. It counts as functional.
Data set [11] deals with MV4-11. As to the kind of experiment: Induction of apoptosis in human MV4-11 cells assessed as early apoptotic cells at 2 uM measured after 18 hrs by Annexin V-FITC/propidium iodide staining based FACS flow cytometry (reference value: 2.23%). It counts as functional.
Data set [12] relates to MV4-11. The data set is described as follows: Induction of apoptosis in human MV4-11 cells assessed as late apoptotic cells at 0.25 uM measured after 18 hrs by Annexin V-FITC/propidium iodide staining based FACS flow cytometry (reference value: 7.49%). It is filed as functional.
Data set [13] concerns the target T1, Protein deacetylase HDAC6 (Homo sapiens). The data set is described as follows: Binding affinity to HDAC6 (unknown origin) assessed as residence time.
The test system of data set [14] is MV4-11. As to the kind of experiment: Induction of apoptosis in human MV4-11 cells assessed as late apoptotic cells at 0.5 uM measured after 18 hrs by Annexin V-FITC/propidium iodide staining based FACS flow cytometry (reference value: 7.49%). It is filed as functional.
For data set [15], the target named is T1, Protein deacetylase HDAC6 (Homo sapiens). As to the kind of experiment: Inhibition of HDAC6 in human MV4-11 cells assessed as increase in acetylated alpha-tubulin incubated for 6 hrs by Western blot analysis. It is filed as cell-based. A digest of the protocol:
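Protein quantified by BCA, run on 4–20% SDS gel, blotted to nitrocellulose. Probed overnight at 4 °C for acetylated α-tubulin and acetylated H3 (Lys18), HSC70 as loading control. HRP secondaries, ECL detection.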

For data set [16], the system named is MV4-11. As to the kind of experiment: Induction of apoptosis in human MV4-11 cells at 0.5 uM assessed as increase in cleaved caspase-3 level measured after 6 hrs by Western blot analysis.
In data set [17] the test system is MV4-11. As to the kind of experiment: Induction of apoptosis in human MV4-11 cells assessed as late apoptotic cells at 4 uM measured after 18 hrs by Annexin V-FITC/propidium iodide staining based FACS flow cytometry (reference value: 7.49%). It counts as functional.
Data set [18] concerns MV4-11. The data set is described as follows: Induction of apoptosis in human MV4-11 cells assessed as viable cells at 4 uM measured after 18 hrs by Annexin V-FITC/propidium iodide staining based FACS flow cytometry (reference value: 83.23%). Particulars: read-out: Activity. It counts as functional.
Data set [19] has as its system MV4-11. As to the kind of experiment: Induction of apoptosis in human MV4-11 cells assessed as early apoptotic cells at 0.5 uM measured after 18 hrs by Annexin V-FITC/propidium iodide staining based FACS flow cytometry (reference value: 2.23%). It counts as functional.
Data set [20] relates to MV4-11. The data set is described as follows: Induction of apoptosis in human MV4-11 cells assessed as late apoptotic cells at 2 uM measured after 18 hrs by Annexin V-FITC/propidium iodide staining based FACS flow cytometry (reference value: 7.49%). It is filed as functional.
The nature of data set [21]: Cytotoxicity against human MRC9 cells assessed as reduction in cell growth incubated for 72 hrs by Cell titer-blue assay. It counts as toxicity, cell-based. For orientation: The colour change of resazurin is a common sign of viable cells or microbes.
The target of data set [22] is Histone deacetylase 1 (Homo sapiens) (UniProt Q13547). The data set is described as follows: Inhibition of HDAC1 in human MV4-11 cells assessed as acetylation of histone H3 incubated for 6 hrs by Western blot analysis. It is filed as cell-based. A digest of the protocol: as §1
Histone deacetylase 1 (Homo sapiens), sequence (Q13547 whole entry): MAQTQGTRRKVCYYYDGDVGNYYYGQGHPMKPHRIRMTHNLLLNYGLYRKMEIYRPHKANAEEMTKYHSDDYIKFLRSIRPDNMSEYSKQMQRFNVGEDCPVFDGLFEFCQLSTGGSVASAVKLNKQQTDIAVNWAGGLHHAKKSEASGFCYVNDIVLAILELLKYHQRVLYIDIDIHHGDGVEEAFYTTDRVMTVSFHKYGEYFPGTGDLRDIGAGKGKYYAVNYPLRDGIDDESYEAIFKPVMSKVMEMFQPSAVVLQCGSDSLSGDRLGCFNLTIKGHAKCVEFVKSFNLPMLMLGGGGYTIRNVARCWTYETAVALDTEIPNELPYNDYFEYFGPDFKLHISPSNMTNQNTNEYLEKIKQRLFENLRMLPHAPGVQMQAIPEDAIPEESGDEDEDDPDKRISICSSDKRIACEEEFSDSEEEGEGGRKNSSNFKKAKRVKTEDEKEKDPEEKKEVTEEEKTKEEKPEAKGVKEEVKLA

For the molecule `O=C(NO)c1cccc(CN(C2CC2)S(=O)(=O)c2c(F)c(F)c(F)c(F)c2F)c1`, in the data set “in vitro”, the IC50 at 72 h is above 50 µM.

The molecule `O=C(NO)c1ccc(CN(C2CC2)S(=O)(=O)c2c(F)c(F)c(Cl)c(F)c2F)cc1` registered an IC50 at 72 h in “in vitro” above 30 µM.

`O=C(NO)c1ccc(CN(C2CC2)S(=O)(=O)c2cc(F)c(F)c(F)c2)cc1` returned an IC50 at 72 h in “in vitro” above 25 µM.

For the molecule `O=C(NO)c1ccc(CN(C2CC2)S(=O)(=O)c2cc(F)c(F)c(F)c2F)cc1`, the result with MV4-11 [1], with MV4-11 [5] and in the data set with MV4-11 [16] was Active. Further, the viability at 2 µM in the data set with MV4-11 [2] stood at 8.34%. Besides, the Activity in the data set with MV4-11 [3] is recorded as 22.3%; in the data set with MV4-11 [7], 18.12%; in the data set with MV4-11 [8] it was 24.37%; in the data set with MV4-11 [9], 6.73%; in the data set with MV4-11 [11] it was 24.39%; in the data set on MV4-11 [12] it was 13.93%. In addition, the Activity in the data set with MV4-11 [14] is 17.58%; in the data set with MV4-11 [17], 19.18%; in the data set on MV4-11 [19], 15.26%; in the data set on MV4-11 [20] it was 19.6%. Moreover, in the data set with MV4-11 [4], the viability at 0.5 µM is 49.5%. Also, the inhibition entry in data set [6] and in data set [15] was “Active” throughout. Further, the viability at 0.25 µM in the data set with MV4-11 [10] was 70.6%. In the data set “in vitro”, this molecule displayed an IC50 at 72 h above 20 µM. Besides, the TIME in data set [13] turned out to be 0.386 h. For the same molecule, the viability at 4 µM with MV4-11 [18] is 7.61%.

Take `O=C(CCCCCCNC(=O)c1cnc(N(c2ccccc2)c2ccccc2Cl)nc1)NO` [CITARINOSTAT]: the IC50 at 72 h (in “in vitro”; in data set [21]) was above 30 µM throughout. Also, the inhibition entry in data set [15] and in data set [22] was “Active” each time.

Molecule `O=C(NO)c1ccc(CN(C2CC2)S(=O)(=O)c2c(F)cc(F)cc2F)cc1` returned an IC50 at 72 h in “in vitro” above 20 µM.

Take `O=C(NO)c1ccc(CNC(=O)c2c(F)c(F)c(F)c(F)c2F)cc1`: the IC50 at 72 h in “in vitro” was above 50 µM.

The molecule `CN(Cc1ccc(C(=O)NO)cc1)S(=O)(=O)c1c(F)c(F)c(F)c(F)c1F` yielded an IC50 at 72 h in “in vitro” above 30 µM.

`CC(C)N(Cc1ccc(C(=O)NO)cc1)S(=O)(=O)c1c(F)c(F)c(F)c(F)c1F`: the IC50 at 72 h in the data set “in vitro” was above 10 µM.

`O=C(NO)c1ccc(CN(C2CC2)S(=O)(=O)c2ccc(F)cc2)cc1` came in with an IC50 at 72 h in the data set “in vitro” above 50 µM.

Consider `O=C(CCCCCCNC(=O)c1cnc(N(c2ccccc2)c2ccccc2)nc1)NO` [RICOLINOSTAT], for which the 50% inhibitory concentration (IC50) at 72 h in the data set “in vitro” was above 20 µM.

Molecule `O=C(NO)c1ccc(CNS(=O)(=O)c2c(F)c(F)c(F)c(F)c2F)cc1` gave an IC50 at 72 h in the data set “in vitro” above 25 µM.

For `O=C(NO)c1ccc(CN(C2CC2)S(=O)(=O)c2c(F)c(F)c(F)c(F)c2F)cc1`, the IC50 at 72 h in “in vitro” is above 20 µM.

`O=C(NO)c1ccc(CN(C2CC2)S(=O)(=O)c2c(F)c(Cl)c(F)c(Cl)c2F)cc1` showed an IC50 at 72 h in the data set “in vitro” above 50 µM.

`O=C(NO)c1ccc(CN(C2CC2)S(=O)(=O)c2c(F)cc(F)c(Cl)c2F)cc1` yielded an IC50 at 72 h in the data set “in vitro” above 20 µM.

In “in vitro”, `O=C(NO)c1ccc(CN(C2CC2)S(=O)(=O)c2c(F)c(F)cc(F)c2F)cc1` showed an IC50 at 72 h above 15 µM.
